Laboratory results: ChEMBL document CHEMBL1240421, “Synthesis and evaluation of graveoline and graveolinine derivatives with potent anti-angiogenesis activities” (Eur J Med Chem, 2010)
Calls of active or inactive are those of the source. The calls are words filed in the database; no cut-off is given here.

Tests used:
[1] = Cytotoxicity against human GLC82 cells after 48 hrs by MTT assay; format: functional, cell-based; settings: GLC82, 48 h
In short: (§1)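 Cells seeded at 5000 per well, exposed to a range of concentrations. MTT step, then 4 h further incubation. Formazan dissolved in DMSO, OD read at 490 nm. Triplicate wells; IC50 taken from curves of mean OD versus concentration.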

NCI-H460 = experiment: Cytotoxicity against human NCI-H460 cells after 48 hrs by MTT assay; format: functional, cell-based; settings: NCI-H460, 48 h; in short: as §1
HUVEC [2] = experiment: Cytotoxicity against HUVEC cells after 48 hrs by MTT assay; format: cell-based; settings: Homo sapiens; in short: as §1
HUVEC [3] = experiment: Inhibition of HUVEC cell adhesion to collagen at 15 uM; settings: Homo sapiens
HUVEC [4] = experiment: Inhibition of HUVEC cell adhesion to collagen at 30 uM after 3 hrs
Gallus gallus = species: Gallus gallus; experiment: Antiangiogenic activity in fertilized chicken eggs at 30 ug/10 uL after 48 hrs by CAM assay; format: functional; settings: Egg
In short: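 Test agent applied to the chick CAM at 30 µg/10 µL, 10 eggs per treatment; 0.9% NaCl as negative control, thalidomide as positive control. After 48 h, CAMs fixed in 4% paraformaldehyde, vessels counted in three random microscope fields around the filter disc.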

HUVEC [5] = experiment: Inhibition of HUVEC cell adhesion to collagen at 15 uM after 1 hr; format: functional, cell-based; settings: Homo sapiens
In short: (§2)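 Wells coated overnight at room temperature with rat tail tendon type I collagen in PBS, blocked with 0.2% BSA for 2 h at 37 °C. HUVEC resuspended in DMEM and added at 10⁴ cells/ml with compound, incubated 1 or 3 h at 37 °C. After washing, attached cells stained with 0.2% crystal violet and solubilized in 2% SDS; OD at 570 nm. Triplicate wells, three independent experiments.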

HUVEC [6] = experiment: Inhibition of HUVEC cell adhesion to collagen at 30 uM after 1 hr; format: functional; settings: Homo sapiens; in short: as §2
HUVEC [7] = experiment: Inhibition of HUVEC cell adhesion to collagen at 15 uM after 3 hrs; format: functional; settings: Homo sapiens; in short: as §2
HUVEC [8] = experiment: Inhibition of migration of HUVEC cellss at 15 to 30 uM; format: functional, Homo sapiens
In short: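 Scratch-wound assay: HUVEC plated at 20 000 cells per well, monolayer scraped with a rubber policeman, then incubated 24 h with or without compound. Two random pictures per wound; migration area measured. Triplicate measurements, at least three experiments.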

In the case of `Cc1ccc(-c2cc(=O)c3ccccc3n2C)cc1`, the IC50 [1] is reported as > 100 µM, the IC50 (NCI-H460) is reported as > 100 µM and the IC50 (HUVEC [2]) is reported as > 100 µM. The inhibition at 15 µM (HUVEC [3]) was 30.3% and the “inhibition (INH)” value (HUVEC [4]) was 8.1%.
With `Cc1ccc(-c2cc(Cl)c3ccccc3n2)cc1` the IC50 [1] was > 100 µM, the IC50 (NCI-H460) was > 100 µM and the IC50 (HUVEC [2]) was > 100 µM. For the same compound, the inhibition at 15 µM (HUVEC [3]) was 39% and the “inhibition (INH)” value (HUVEC [4]) was 35.2%.
With `Clc1cc(-c2ccc(CNCCCN3CCOCC3)cc2)nc2ccccc12` the IC50 [1] was 30.6 µM, the IC50 (NCI-H460) was 21.1 µM and the IC50 (HUVEC [2]) was 22.4 µM. The inhibition at 15 µM (HUVEC [3]) was 67.8% and the “inhibition (INH)” value (HUVEC [4]) was 72.3%.
Compound `Cc1ccc(-c2cc(NCCCN3CCOCC3)c3ccccc3n2)cc1` has an IC50 [1] of 49.5 µM, an IC50 (NCI-H460) of 11.5 µM and an IC50 (HUVEC [2]) of 45.2 µM. The Activity (Gallus gallus) was “Active”, the inhibition at 15 µM (HUVEC [3]) was 47.2% and the “inhibition (INH)” value (HUVEC [4]) was 49.2%.
For `Cc1ccc(-c2cc(NCCN(C)C)c3ccccc3n2)cc1`, the IC50 [1] was 20.6 µM, the IC50 (NCI-H460) was 6.1 µM and the IC50 (HUVEC [2]) was 30.3 µM. For the same compound, the Activity (Gallus gallus) was “Active”, the inhibition at 15 µM (HUVEC [3]) was 52.2% and the “inhibition (INH)” value (HUVEC [4]) was 48.2%.
With `CN(C)CCCNCc1ccc(-c2cc(=O)c3ccccc3n2C)cc1` the IC50 [1] was > 100 µM, the IC50 (NCI-H460) was > 100 µM and the IC50 (HUVEC [2]) was 99.7 µM. For the same compound, the inhibition at 15 µM (HUVEC [3]) was 31.9% and the “inhibition (INH)” value (HUVEC [4]) was 42%.
In the case of `COc1cc(-c2ccc(CO)cc2)nc2ccccc12`, the IC50 [1] is reported as > 100 µM, the IC50 (NCI-H460) is reported as > 100 µM and the IC50 (HUVEC [2]) is reported as > 100 µM. For the same compound, the inhibition at 15 µM (HUVEC [3]) was 27.5% and the “inhibition (INH)” value (HUVEC [4]) was 19.4%.
For `Cc1ccc(-c2cc(NCCO)c3ccccc3n2)cc1`, the IC50 [1] was 61.1 µM, the IC50 (NCI-H460) was 53.7 µM and the IC50 (HUVEC [2]) was 73.7 µM. The Activity (Gallus gallus) was “Active”, the inhibition at 15 µM (HUVEC [3]) was 38.3% and the “inhibition (INH)” value (HUVEC [4]) was 40%.
`COc1ccc(-c2cc(NCCO)c3ccccc3n2)cc1` gave an IC50 [1] of 56.2 µM, an IC50 (NCI-H460) of 38.3 µM and an IC50 (HUVEC [2]) of 74.1 µM. For the same compound, the inhibition at 15 µM (HUVEC [3]) was 54.1% and the “inhibition (INH)” value (HUVEC [4]) was 54.9%.
In the case of `COc1ccc(-c2cc(NCCCO)c3ccccc3n2)cc1`, the IC50 [1] is reported as 40.9 µM, the IC50 (NCI-H460) is reported as 24 µM and the IC50 (HUVEC [2]) is reported as 47.6 µM. For the same compound, the inhibition at 15 µM (HUVEC [3]) was 45.3% and the “inhibition (INH)” value (HUVEC [4]) was 56.4%.
Work on `COc1ccc(Nc2cc(-c3ccc(C)cc3)nc3ccccc23)cc1` yielded an IC50 [1] of 34.2 µM, an IC50 (NCI-H460) of 24.2 µM and an IC50 (HUVEC [2]) of 14.3 µM. The Activity (Gallus gallus) was “Active”, the inhibition at 15 µM (HUVEC [3]) was 42.4% and the “inhibition (INH)” value (HUVEC [4]) was 48.1%.
For `Cc1ccc(-c2cc(NCCCO)c3ccccc3n2)cc1`, the IC50 [1] was 60.3 µM, the IC50 (NCI-H460) was 48.1 µM and the IC50 (HUVEC [2]) was 63.5 µM. The Activity (Gallus gallus) was “Active”, the inhibition at 15 µM (HUVEC [3]) was 44.2% and the “inhibition (INH)” value (HUVEC [4]) was 33.8%.
With `COc1cc(-c2ccc(COC(=O)c3cccs3)cc2)nc2ccccc12` the IC50 [1] was > 100 µM, the IC50 (NCI-H460) was > 100 µM and the IC50 (HUVEC [2]) was > 100 µM. For the same compound, the inhibition at 15 µM (HUVEC [3]) was 37.4% and the “inhibition (INH)” value (HUVEC [4]) was 27.4%.
In the case of `COc1ccc(-c2cc(Cl)c3ccccc3n2)cc1`, the IC50 [1] is reported as > 100 µM, the IC50 (NCI-H460) is reported as > 100 µM and the IC50 (HUVEC [2]) is reported as > 100 µM. The inhibition at 15 µM (HUVEC [3]) was 52.6% and the “inhibition (INH)” value (HUVEC [4]) was 48.2%.
With `COc1cc(-c2ccc(C)cc2)nc2ccccc12` the IC50 [1] was > 100 µM, the IC50 (NCI-H460) was > 100 µM and the IC50 (HUVEC [2]) was > 100 µM. The inhibition at 15 µM (HUVEC [3]) was 35.4% and the “inhibition (INH)” value (HUVEC [4]) was 20.3%.
Work on `c1ccc2c(NCCCN3CCOCC3)cc(-c3ccc(CNCCCN4CCOCC4)cc3)nc2c1` yielded an IC50 [1] of 34.4 µM, an IC50 (NCI-H460) of 42.3 µM and an IC50 (HUVEC [2]) of 56.5 µM. The IC50 (HUVEC [5]) was > 100 µM, the inhibition at 30 µM (HUVEC [6]) was 15.8% and the inhibition at 15 µM (HUVEC [7]) was 46.2%. For the same compound, the “inhibition (INH)” value (HUVEC [8]) was 49.2%.
